Entries after “also recorded” stand apart in the source; their conditions may differ.
Experiments:
[1] = system: MCF-7 human breast carcinoma cells; assay: Growth of MCF-7 cells; format: cell-based; conditions: MCF7, 48 h, read-out: MCF-7 IC50 ± SD
[2] = system: Saccharomyces cerevisiae BY4741 wild type strain; assay: Yeast toxicity protocol; format: cell-based; conditions: 20 μM, growth recorded after 3 days at 28 °C; for effect on viability/growth of BY4741 strain cells: 18 h incubation; for serial dilution to which cell growth was limited: 10-fold serial cell dilution
Outline: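 S. cerevisiae BY4741 (MATa his3Δ1 leu2Δ0 met15Δ0 ura3Δ0) grown at 28 °C in SD minimal medium with 2% glucose. Exponential cells (5 × 10^6/mL) exposed to 20 μM for 18 h at 28 °C, then centrifuged, washed twice with water and resuspended in SD. Serial 10-fold dilutions incubated overnight at 28 °C, spotted on YPD plates, and growth scored after 3 days at 28 °C.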

[3] = system: tubulin; assay: [3H]Colchicine binding assay; set-up: species or system bovine; conditions: Tubulin 1 μM; [3H]colchicine and inhibitor both 5 μM
[4] = system: HeLa cervical cancer cells; assay: Cell viability/proliferation assay, HeLa; format: cell-based, human; conditions: 24 h, control cells = 100%
Outline: (§1)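 Cells grown at 37 °C, 5% CO2, in D-MEM with 10% fetal calf serum, 4 mM glutamine and 2 mM pyruvate; HCT116/chr3 also got 500 μg/mL G418. Seeded at 1 × 10^3 cells/well and treated 24 h later for 24 h from a 10 mM DMSO stock. Vehicle control was 1% DMSO. Tetrazolium reagent added for 4 h at 37 °C, then absorbance read at 492 nm. Quadruplicate, three repeats; results are % of control, mean ± SD.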

[5] = system: HCT116/chr3 human colon cancer cells; assay: Cell viability/proliferation assay, HCT116/chr3; format: cell-based; conditions: 24 h, control cells = 100%
Outline: as §1

[6] = system: HEK, human embryonic kidney 293 cells; assay: Growth inhibition, MTT, HEK; format: cell-based; conditions: read-out: HEK IC50 ± SD; MTT method; incubation 48 h
[7] = system: U937, human leukemic monocyte lymphoma cells; assay: Growth inhibition, MTT, U937; format: cell-based; conditions: read-out: U937 IC50 ± SD; MTT method; incubation 48 h
[8] = system: HAOSMC: human aortic smooth muscle cells; assay: Growth inhibition of nontransformed cells, HAOSMC; format: cell-based; conditions: read-out: HAOSMC IC50 ± SD
[9] = system: PtK2: potorous tridactylis kidney epithelial cells; assay: Growth inhibition of nontransformed cells, PtK2; format: cell-based, Potorus tridactylis; conditions: read-out: PtK2 IC50 ± SD
[10] = system: A10, rat embryonic aortic smooth muscle cells; assay: Growth inhibition of nontransformed cells, A10; format: cell-based; conditions: read-out: A10 IC50 ± SD
[11] = system: HUVEC: human umbilical vein endothelial cells; assay: Growth inhibition of nontransformed cells, HUVEC; format: cell-based; conditions: read-out: HUVEC IC50 ± SD
[12] = system: M14, human melanoma cells; assay: Growth inhibition, MTT, M14; format: cell-based; conditions: read-out: M14 IC50 ± SD; MTT method; incubation 48 h
[13] = system: HEK cells; assay: Time-lapse microscopy, HEK cell morphology and growth; format: cell-based, human; conditions: 48 h treatment
[14] = system: M14 cells; assay: Time-lapse microscopy, M14 cell morphology and growth; format: cell-based, human; conditions: 48 h treatment

Q: How did the IC50 [1] turn out when `COc1cc(Sc2c[nH]c3ccccc23)cc(OC)c1OC` [Compound 3] was run?
A: 0.034 ± 0.009 µM

Q: For `COC(=O)c1[nH]c2ccccc2c1Sc1cc(OC)c(OC)c(OC)c1` [Compound 6], which IC50 [1] is on record?
A: 0.025 ± 0.001 µM

Q: `COc1cc(Sc2c[nH]c3ccc(Cl)cc23)cc(OC)c1OC` [Compound 12] was tested. Which IC50 [1] did it give?
A: 0.077 ± 0.007 µM

Q: With `CCOC(=O)c1[nH]c2ccc(Cl)cc2c1Sc1cc(OC)c(OC)c(OC)c1` [Compound 18] as the compound, how does the IC50 [1] read?
A: 0.11 ± 0.002 µM

Q: Which results are given for `COc1cc(Cn2cccc2C(=O)O)cc(OC)c1OC` [Compound 54, 1-(3,4,5-Trimethoxybenzyl)-1H-pyrrole-2-carboxylic acid]?
A: effect on viability/growth of BY4741 strain cells [2]: effectively inhibited growth; also recorded: strongly reduced the viability; serial dilution to which cell growth was limited [2]: first dilution

Q: Which “inhibition colchicine binding (% ± SD)” value [3] does the source give for “(5-Bromo-1H-indol-3-yl)(3,4,5-trimethoxyphenyl)methanone [Compound 25]” here?
A: 45±5%

Q: With “(5-Methoxy-1H-indol-3-yl)-(3,4,5-trimethoxyphenyl)methanone [Compound 34]” as the compound, how does the “inhibition colchicine binding (% ± SD)” value [3] read?
A: 32±7%

Q: How did the “inhibition colchicine binding (% ± SD)” value [3] turn out when “Ethyl 5-Bromo-3-(3,4,5-trimethoxybenzoyl)-1H-indole-2-carboxylate [Compound 31]” was run?
A: 58±2%

Q: “Ethyl 5-Bromo-3-(3,4,5-trimethoxybenzyl)-1H-indole-2-carboxylate [Compound 32]” was tested. Which “inhibition colchicine binding (% ± SD)” value [3] did it give?
A: 53±4%

Q: With “Ethyl 5-Bromo-3-(3,4,5-trimethoxyphenylthio)-1H-indole-2-carboxylate [Compound 30]” as the compound, how does the “inhibition colchicine binding (% ± SD)” value [3] read?
A: 62±7%

Q: For “Ethyl 5-Methoxy-3-(3,4,5-trimethoxybenzoyl)-1H-indole-2-carboxylate [Compound 43]”, which “inhibition colchicine binding (% ± SD)” value [3] is on record?
A: 49±4%

Q: “Ethyl 5-Methoxy-3-(3,4,5-trimethoxybenzyl)-1H-indole-2-carboxylate [Compound 45]” was tested. Which “inhibition colchicine binding (% ± SD)” value [3] did it give?
A: 42±4%

Q: Which results are given for “Methyl 5-Bromo-3-(3,4,5-trimethoxybenzoyl)-1H-indole-2-carboxylate [Compound 28]”?
A: inhibition colchicine binding (% ± SD) [3]: 67±4%; % of cell proliferation, HeLa ([4]; 0.5 μM): 41±1.1%; % of cell proliferation, HeLa ([4]; 1 μM): 47±0.4%; % of cell proliferation, HCT116/chr3 ([5]; 0.5 μM): 59±0.2%; % of cell proliferation, HCT116/chr3 ([5]; 1 μM): 66±3.5%; IC50 [6]: 0.131 ± 0.003 µM; IC50 [7]: 0.191 ± 0.007 µM; IC50 [8]: 0.055 ± 0.04 µM; IC50 [9]: 0.11 ± 0.06 µM; IC50 [10]: 0.28 ± 0.04 µM; IC50 [11]: 0.15 µM

Q: How did the “inhibition colchicine binding (% ± SD)” value [3] turn out when “Methyl 5-Bromo-3-(3,4,5-trimethoxybenzyl)-1H-indole-2-carboxylate [Compound 29]” was run?
A: 59±7%

Q: And the “% of cell proliferation, HeLa” value ([4]; 0.5 μM)?
A: 52±0.4%

Q: What about the “% of cell proliferation, HeLa” value ([4]; 1 μM) of the same compound?
A: 45±1.6%

Q: And the “% of cell proliferation, HCT116/chr3” value ([5]; 0.5 μM)?
A: 51±4.6%

Q: And the “% of cell proliferation, HCT116/chr3” value ([5]; 1 μM)?
A: 51±1.6%

Q: What about the IC50 [6] of the same compound?
A: 0.16 ± 0.005 µM

Q: And the IC50 [12]?
A: 0.12 ± 0.01 µM

Q: And the IC50 [7]?
A: 0.159 ± 0.01 µM

Q: What about the IC50 [8] of the same compound?
A: 0.035 ± 0.007 µM

Q: What about the IC50 [9] of the same compound?
A: 0.27 ± 0.1 µM

Q: What about the IC50 [10] of the same compound?
A: 0.23 ± 0.1 µM

Q: What about the IC50 [11] of the same compound?
A: 0.14 ± 0.02 µM

Q: And the “effect on viability/growth of BY4741 strain cells” value [2]?
A: significant BY4741 inhibition

Q: What about the “serial dilution to which cell growth was limited” value [2] of the same compound?
A: third dilution

Q: How did the “inhibition colchicine binding (% ± SD)” value [3] turn out when “Methyl 5-Bromo-3-(3,4,5-trimethoxyphenylthio)-1H-indole-2-carboxylate [Compound 27]” was run?
A: 75±3%

Q: And the “% of cell proliferation, HeLa” value ([4]; 0.5 μM)?
A: 53±0.1%

Q: And the “% of cell proliferation, HeLa” value ([4]; 1 μM)?
A: 60±0.1%

Q: And the “% of cell proliferation, HCT116/chr3” value ([5]; 0.5 μM)?
A: 57±0.9%

Q: What about the “% of cell proliferation, HCT116/chr3” value ([5]; 1 μM) of the same compound?
A: 62±1.9%

Q: And the IC50 [6]?
A: 0.189 ± 0.005 µM

Q: What about the IC50 [12] of the same compound?
A: 0.155 ± 0.009 µM

Q: And the IC50 [7]?
A: 0.177 ± 0.01 µM

Q: What about the IC50 [8] of the same compound?
A: 0.1 ± 0.03 µM

Q: And the IC50 [9]?
A: 0.28 ± 0.03 µM

Q: What about the IC50 [10] of the same compound?
A: 0.23 ± 0.1 µM

Q: And the IC50 [11]?
A: 0.14 ± 0.02 µM

Q: What does the source list for “Methyl 5-Methoxy-3-(3,4,5-trimethoxybenzoyl)-1H-indole-2-carboxylate [Compound 39]”?
A: inhibition colchicine binding (% ± SD) [3]: 78±6%; % of cell proliferation, HeLa ([4]; 0.5 μM): 55±0.7%; % of cell proliferation, HeLa ([4]; 1 μM): 54±0.3%; % of cell proliferation, HCT116/chr3 ([5]; 0.5 μM): 57±3.4%; % of cell proliferation, HCT116/chr3 ([5]; 1 μM): 55±1.2%; IC50 [6]: 0.14 ± 0.001 µM; IC50 [12]: 0.1 ± 0.005 µM; IC50 [7]: 0.155 ± 0.01 µM; IC50 [8]: 0.035 ± 0.007 µM; IC50 [9]: 0.19 ± 0.02 µM; IC50 [10]: 0.095 ± 0.08 µM; IC50 [11]: 0.11 ± 0.06 µM; effect on viability/growth of BY4741 strain cells [2]: significant inhibitory effects; effect on HEK cell morphology [13]: significant morphologic changes; effect on M14 cell morphology [14]: significant morphologic changes

Q: Which results are given for “Methyl 5-Methoxy-3-(3,4,5-trimethoxybenzyl)-1H-indole-2-carboxylate [Compound 41]”?
A: inhibition colchicine binding (% ± SD) [3]: 59±1%; % of cell proliferation, HeLa ([4]; 0.5 μM): 52±0.7%; % of cell proliferation, HeLa ([4]; 1 μM): 51±0.2%; % of cell proliferation, HCT116/chr3 ([5]; 0.5 μM): 69±6.7%; % of cell proliferation, HCT116/chr3 ([5]; 1 μM): 69±0.3%; IC50 [6]: 0.181 ± 0.003 µM; IC50 [12]: 0.137 ± 0.005 µM; IC50 [7]: 0.189 ± 0.005 µM; IC50 [8]: 0.07 ± 0.01 µM; IC50 [9]: 0.19 ± 0.2 µM; IC50 [10]: 0.13 ± 0.1 µM; IC50 [11]: 0.17 ± 0.05 µM; effect on HEK cell morphology [13]: significant morphologic changes; effect on M14 cell morphology [14]: significant morphologic changes

Q: For “methyl 5-methoxy-3-(3,4,5-trimethoxyphenylthio)-1H-indole-2-carboxylate [Compound 36]”, which “effect on viability/growth of BY4741 strain cells” value [2] is on record?
A: significant inhibitory effects

— PMC2797757 (Journal of medicinal chemistry, 2009)
